Active and inactive are the calls of the source. The calls are words filed in the database; no cut-off is given here.
Assays:
Genome polyprotein [1] = molecular target: T1, Genome polyprotein (dengue virus type 2, UniProt P12823); assay: Inhibition of Dengue virus 2 NS2B/NS3 protease using Bz-Nle-Lys-Arg-Arg-AMC as substrate preincubated for 30 mins before substrate addition by fluorescence assay
How it was run: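 Purified DENV2 NS2B-NS3pro (200 nM; E. coli BL21) mixed with compound at eleven levels, 0.1 nM–200 µM, in pH 8.5 Tris-HCl buffer with 10 mM NaCl, 20% glycerol, 1 mM CHAPS. Preincubated 30 min at 37 °C, then Bz-Nle-Lys-Arg-Arg-AMC added. AMC fluorescence (380/460 nm) followed every 10 s over 5 min. IC50 from the concentration series.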

[2] = molecular target: Genome polyprotein (dengue virus type 2) (UniProt P12823); assay: Inhibition of Dengue virus 2 NS2B/NS3 protease using Bz-Nle-Lys-Arg-Arg-AMC as substrate preincubated at 20 uM for 30 mins before substrate addition by fluorescence assay
How it was run: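 E. coli BL21-expressed DENV2 NS2B-NS3pro, 200 nM, with compound at 20 µM in 50 mM Tris-HCl pH 8.5, 10 mM NaCl, 20% glycerol, 1 mM CHAPS, 37 °C for 30 min. Bz-Nle-Lys-Arg-Arg-AMC added to start. Fluorescence read every 10 s for 5 min (ex 380/em 460 nm). Inhibition rate from maximum reaction rate with versus without compound. Aprotinin 1 µM as positive control.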

Genome polyprotein [3] = molecular target: T1, Genome polyprotein; assay: (§1) Binding affinity to Dengue virus 2 NS2B/NS3 protease by SPR assay
How it was run: (§2)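 DENV2 NS2B/NS3pro purified from E. coli BL21 and amine-coupled onto a CM5 chip in 10 mM sodium acetate, pH 3.95. Compounds serially diluted in HBS (0.01 M HEPES, 0.15 M NaCl, 3 mM EDTA, 0.005% P20, pH 7.4). Biacore 3000 SPR gave the equilibrium KD.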

[4] = molecular target: Genome polyprotein (dengue virus type 2) (UniProt P12823); assay: as §1; how it was run: as §2

SMILES | IC50 (Genome polyprotein [1]) | inhibition [2] | Kd (Genome polyprotein [3]) | Activity [4]
COc1ccc(CSc2nnc(NC(=O)/C(C#N)=C/c3cn(Cc4ccccc4)c4ccccc34)s2)cc1 | 3.44 µM | 76.3% | – | –
N=C1/C(=C/c2cn(Cc3ccccc3)c3ccccc23)C(=O)N=C2SC(SCc3ccccc3)=NN12 | 6.09 µM | 72% | – | –
N#C/C(=C\c1cn(Cc2ccc(C(F)(F)F)cc2)c2ccccc12)C(=O)Nc1nnc(SCc2ccccc2)s1 | – | 45.9% | – | –
N#C/C(=C\c1cn(Cc2ccccc2)c2ccccc12)C(=O)Nc1nnc(SCc2ccc(Br)cc2)s1 | – | 65.8% | – | –
N#C/C(=C\c1cn(Cc2ccccc2)c2ccccc12)C(=O)Nc1nnc(C(F)(F)F)s1 | 10.1 µM | 76% | 9.27 µM | –
N#C/C(=C\c1cn(Cc2ccc(C(F)(F)F)cc2C(F)(F)F)c2ccccc12)C(=O)Nc1nnc(SCc2ccccc2)s1 | – | 54.1% | – | –
N#C/C(=C\c1cn(Cc2ccccc2)c2ccccc12)C(=O)Nc1nnc(SCc2ccc(F)cc2)s1 | 3.72 µM | 83.4% | – | –
O=C(/C=C/c1cn(Cc2ccccc2)c2ccccc12)Nc1nnc(C(F)(F)F)s1 | – | – | – | inactive

Other lines, results leading:

IC50 (Genome polyprotein [1]) | inhibition [2] | Kd (Genome polyprotein [3]) | Activity [4] | SMILES
– | 63.4% | – | – | N#C/C(=C\c1cn(Cc2ccccc2)c2ccccc12)C(=O)Nc1nnc(SCc2ccc(Cl)cc2)s1
3.58 µM | 88.9% | – | – | N#C/C(=C\c1cn(Cc2ccccc2F)c2ccccc12)C(=O)Nc1nnc(SCc2ccccc2)s1
4.44 µM | 79% | 3.59 µM | – | N#C/C(=C\c1cn(Cc2ccccc2)c2ccccc12)C(=O)Nc1nnc(SCc2ccccc2)s1
2.86 µM | 85.8% | – | – | N#C/C(=C\c1cn(Cc2ccccc2C#N)c2ccccc12)C(=O)Nc1nnc(SCc2ccccc2)s1
– | 63.5% | – | – | N#C/C(=C\c1cn(Cc2ccccc2)c2ccccc12)C(=O)Nc1nnc(SCc2ccccc2Cl)s1
– | 50% | – | – | N#C/C(=C\c1cn(Cc2ccccc2)c2ccccc12)C(=O)Nc1nnc(SCc2cccc3ccccc23)s1
– | 69.4% | – | – | Cc1ccccc1CSc1nnc(NC(=O)/C(C#N)=C/c2cn(Cc3ccccc3)c3ccccc23)s1
2.24 µM | 86.5% | 2.07 µM | – | N#C/C(=C\c1cn(Cc2ccc(F)cc2)c2ccccc12)C(=O)Nc1nnc(SCc2ccccc2)s1

From ChEMBL document CHEMBL3352392, “Identification of novel thiadiazoloacrylamide analogues as inhibitors of dengue-2 virus NS2B/NS3 protease” (Bioorg Med Chem, 2014)
